High-throughput results from PubChem BioAssay.
KCNK3 inh = human KCNK3 channel inhibition, primary screen; CHO-KCNK3 thallium flux, FluxOR fluorescence; active compounds read low; B-score at 10 µM; 0.84% of 340,000 active; AID 602410;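 active = B-score under library mean minus 4 SD, starting fluorescence ratio at most library mean plus 5 SD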;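 note: more negative B-score means stronger inhibition of thallium flux through KCNK3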
KCNQ1 act = potentiates or activates the human KCNQ1 potassium channel; CHO-K1 KCNQ1, thallium flux FluxOR fluorescence; active compounds read high; B-score at 10 µM; 0.35% of 310,000 active; AID 2648;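 active = fluorescence ratio B-score, a plate-corrected score, at least three library SD, with initial intensity B-score within 5 SD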
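assay system = KCNQ1-transfected CHO-K1 cells | medium = assay buffer with matched DMSO | probe or stimulus = depolarizing K+/Tl+ stimulus, K2SO4 and Tl2SO4 each 12.5 mM in 5x stock | dosing = single dose | incubation = dye 90 min, compound 20 min, room temperature | detection = kinetic FluxOR fluorescence, 10 s baseline plus 110 s post-stimulus | evaluation = ratio B score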
hERG rescue = compounds protecting human hERG from proarrhythmic drug block; Q12809; CHO-hERG, FluxOR thallium flux, dofetilide IC70 present; activation (rescue from dofetilide block), less the hit threshold, % at 10 µM; 0.51% of 310,000 active; AID 1511;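 active = activation above the mean of controls blocked by dofetilide plus 5 SD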;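 note: thallium influx through hERG after potassium depolarization seen as dye fluorescence rise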
KCNK9 inh = human KCNK9 channel inhibition; B-score at 10 µM; Q9NPC2; AID 488922; HEK293 KCNK9, FluxOR thallium flux fluorescence; active compounds read low; 1.2% of 310,000 active;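 active = ratio B-score over 3 SD below the library mean, with starting fluorescence within 5 SD of its mean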;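 note: negative B-score means less thallium flux so channel inhibition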
Kir21 block = inhibitors of mouse Kir2.1 inward-rectifier potassium channel. P35561. HEK293-Kir2.1, FluxOR thallium flux fluorescence; active compounds read low. B-score at 10 µM. 0.85% of 310,000 active. AID 1672;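 active = fluorescence ratio B-score at or below minus 3 SD of library scores, with starting-brightness B-score within 2 SD, cut at about -4.2 in these data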;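 note: channel flux triggered by added potassium and thallium sulfate stimulus; B-score of peak minus minimum fluorescence over baseline after thallium stimulus; more negative B-score means stronger Kir2.1 block with less thallium influx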
KCNQ1 block = blocks the human KCNQ1 potassium channel. P51787. CHO-K1 KCNQ1, FluxOR thallium flux fluorescence; active compounds read high. B-score at 10 µM. 1.3% of 310,000 active;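 active = compounds whose thallium flux B-score, printed positive for inhibition, exceeds three library SD while starting fluorescence stays within three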;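 note: channel opened by potassium depolarization with thallium stimulus after 20 min compound exposure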
KCNK9 inh conf = human KCNK9 inhibitor confirmation | inhibition, % at 10 µM | 43% of 4,900 active | shares compounds with KCNK9 inh | HEK293 KCNK9 cells, FluxOR thallium flux fluorescence;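 active = thallium signal inhibited by more than 5 SD of the compound-free buffer control wells, on both duplicate plates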
Kir21 sel = mouse Kir2.1 off-target activity of KCNK9 modulators; 4% of 4,900 active; inhibition, % at 10 µM; AID 492993; Kir2.1 cells, FluxOR thallium flux fluorescence; shares compounds with KCNK9 inh;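 active = thallium signal drop more than 5 SD beyond the mean of the no-compound control wells, seen in both duplicate plates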;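 note: signal is fluorescence rise after thallium addition divided by baseline fluorescence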
KCNK9 uninduced = second counter-screen for KCNK9 modulators: effect in non-induced cells | shares compounds with KCNK9 inh | non-induced KCNK9-HEK293, FluxOR thallium flux | inhibition, % at 10 µM | 40% of 4,900 active;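 active = thallium signal drop beyond 5 SD of the untreated control mean, on both duplicate plates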
Large screens that a line does not name were inactive (follow-up assays come after a bar, where shown). Compounds with a hit are over-represented: about 3.7% of the library has one in this group of screens.

COc1cccc(C(=O)N2CCCC(Nc3ccc(C)c(C)c3)C2)c1 (stereo not drawn)	none | KCNK9 inh conf inactive | Kir21 sel inactive | KCNK9 uninduced inactive
Cc1nn(-c2ccc(Cl)cc2Cl)c(=O)c2ccccc12	none
CC(C)(C)OC(=O)N1CCN(c2ccc(CNC(=O)c3ccc(Cl)cc3)cc2)CC1	none | KCNK9 inh conf inactive | Kir21 sel inactive | KCNK9 uninduced inactive
CSCCC(NC(=O)c1ccccc1Br)C(=O)N1CCCC(C(F)(F)F)C1 (stereo not drawn)	none
Cc1nc(SCc2ccc(C(=O)O)cc2)c2c(C)c(C)sc2n1	none | KCNK9 inh conf inactive | Kir21 sel inactive | KCNK9 uninduced inactive
CC(C)(C)OC(=O)N1CCC(c2c(C(=O)NC3CC3)cnn2-c2ccc(Cl)cc2)CC1	none | KCNK9 inh conf inactive | Kir21 sel inactive | KCNK9 uninduced inactive
CCCCOc1cccc(C(=O)NC(=S)Nc2cccc(C(F)(F)F)c2)c1	none | KCNK9 inh conf inactive | Kir21 sel inactive | KCNK9 uninduced inactive
O=C(Nc1ccccc1C(F)(F)F)c1c(F)cccc1Cl	none
Cc1ccc(C)c(N(C)C(=O)c2cc3c(=O)[nH]c4ccc(C)cc4c3s2)c1	none
Cn1cc(CN2CCN(c3ccc(Cl)cn3)CC2)c(-c2ccccc2F)n1	none | KCNK9 inh conf inactive | Kir21 sel inactive | KCNK9 uninduced inactive
Cc1ccc(C)c(C(=O)COC(=O)c2cc(Cl)nc3ccccc23)c1	KCNK9 inh -9.41 | KCNK9 inh conf 67.0% | Kir21 sel inactive | KCNK9 uninduced 45.0%
CCC(C)N(C(=O)c1csnn1)C(C(=O)NC1CCCC1)c1c(F)cccc1Cl (stereo not drawn)	none
Cc1cc(C)cc(NC(=O)COC(=O)CC2CCCC2)c1	none (no result: KCNQ1 act, hERG rescue, KCNK9 inh, Kir21 block, KCNQ1 block)
Cc1ccccc1/C=C/c1nc2ccccc2c(=O)n1CCc1ccccc1	KCNK9 inh -11 | KCNK9 inh conf 24.5% | Kir21 sel inactive | KCNK9 uninduced 33.0%
C/C(N)=C(/C#N)C(=O)COC(=O)C1CCN(S(=O)(=O)c2cccs2)CC1	none (no result: KCNQ1 act, hERG rescue, KCNK9 inh, Kir21 block, KCNQ1 block)
CCc1ccc(N=C2NC(=O)/C(=C/c3ccc(OCC(=O)O)c(OC)c3)S2)cc1	none | KCNK9 inh conf inactive | Kir21 sel inactive | KCNK9 uninduced inactive
CC(=C/c1ccc(C(C)C)cc1)/C=N/NC(=O)CSc1ccccn1	KCNK9 inh -20 | KCNK9 inh conf 60% | Kir21 sel inactive | KCNK9 uninduced 45%
Cc1ccc(Cn2ccc(NC(=O)c3noc4c3CCc3ccccc3-4)n2)cc1	none
CCc1nc2ccccc2nc1N1CCN(S(=O)(=O)c2ccc(Cl)cc2)CC1	none
COc1ccccc1NS(=O)(=O)c1cc(NC(=O)C(C)C)ccc1N1CCCCC1	KCNK9 inh -11 | KCNK9 inh conf 52% | Kir21 sel inactive | KCNK9 uninduced 35%
CCOc1ccc(C(C(=O)NC2CCCC2)N(Cc2ccccc2)C(=O)c2nsc(Cl)c2Cl)cc1 (stereo not drawn)	KCNK9 inh -15.1 | KCNK9 inh conf 72.5% | Kir21 sel inactive | KCNK9 uninduced 40.0%
O=C1NC(=O)C(c2ccccc2)(c2ccc(Cl)cc2Cl)N1 (stereo not drawn)	none (no result: KCNQ1 act, hERG rescue, KCNK9 inh, Kir21 block, KCNQ1 block)
Cc1ccccc1C(=NC(=O)c1ccccc1)c1ccccc1	KCNK9 inh -10 | KCNK9 inh conf 47% | Kir21 sel inactive | KCNK9 uninduced 46%
Cc1sc2nc(CSc3ccccc3)nc(N3CCOCC3)c2c1C	none | KCNK9 inh conf inactive | Kir21 sel inactive | KCNK9 uninduced 32.5%
CCn1c(SCC(=O)OC)nc2sc3c(c2c1=O)CCC3	none
COc1ccc(NC(=O)CN(C)C(=O)c2cc(-c3ccccc3)nc3ccccc23)cc1	none
Cc1cc(=O)n(CC(=O)NCCN2CCOCC2)c2c1c(C)nn2-c1ccccc1	none
CCOC(=O)/C(=N\Nc1ccccc1Cl)N(C)C1CCCCC1	KCNK9 inh -8.8 | KCNK9 inh conf 64% | Kir21 sel inactive | KCNK9 uninduced 50%
COc1ccc([C@H]2CC(=O)C=C(c3cccc4c3Oc3ccccc3S4)C2)cc1	none (no result: KCNQ1 act, hERG rescue, KCNK9 inh, Kir21 block, KCNQ1 block)
Cc1cc(C(=O)N2CCCC(C(=O)c3ccc4ccccc4c3)C2)n(C)n1 (stereo not drawn)	none | KCNK9 inh conf inactive | Kir21 sel inactive | KCNK9 uninduced inactive
Cc1cc2c(NC(=O)Nc3ccccc3)cccc2nn1	none
Cc1ccc(S(=O)(=O)N/N=C/c2cccc(OC3CSC3)c2)cc1	none
COc1ccccc1C1CCN(Cc2ccc(Cl)c(Cl)c2)CC1	none | KCNK9 inh conf inactive | Kir21 sel inactive | KCNK9 uninduced inactive
COc1cccc(CNC(=O)CSCc2cnn(-c3ccccc3)c2-n2cccc2)c1OC	none | KCNK9 inh conf inactive | Kir21 sel 31% | KCNK9 uninduced inactive
CN(Cc1ccccc1)C(=O)c1cccc(NC(=O)Cc2ccc(NC(=O)C3CCCN(C(=O)C4CCCCC4)C3)cc2)c1 (stereo not drawn)	none (no result: KCNQ1 act, hERG rescue, KCNK9 inh, Kir21 block, KCNQ1 block)
COc1ccc(-c2noc(N3CCC(C(=O)Nc4cc(OC)c(OC)c(OC)c4)CC3)n2)cc1	none
CCC(C(=O)NCCCc1ccccc1)c1ccccc1 (stereo not drawn)	none
COc1ccc(C(=O)Nc2sc3c(c2C(=O)NCc2ccco2)CCCC3)cc1OC	KCNK9 inh -11.7 | KCNK9 inh conf 31.0% | Kir21 sel inactive | KCNK9 uninduced inactive
COc1ccc(CN2C(=O)C(Cc3ccccc3)Nc3ncnc(N4CCCCC4)c32)cc1 (stereo not drawn)	KCNK9 inh -13 | KCNK9 inh conf 54% | Kir21 sel inactive | KCNK9 uninduced 27%
CC1CN(C(=S)NC(=O)C2CCCCC2)CC(C)O1 (stereo not drawn)	none
Brc1ccc(-c2noc(COc3ccc4c(c3)CCC4)n2)o1	none | KCNK9 inh conf inactive | Kir21 sel inactive | KCNK9 uninduced inactive
COc1ccc(OC)c(C2SCCN2S(=O)(=O)c2cccc(C(F)(F)F)c2)c1 (stereo not drawn)	KCNK9 inh -15 | KCNK9 inh conf inactive | Kir21 sel inactive | KCNK9 uninduced 60%
